RGS8-Gao: RGS8-Galphao binding modulators, primary screen, biochemical, multiplexed bead flow cytometry; actives lie on both sides; AID 1423, 2008; response (percent of control binding), % at 10 µM; hit rate 0.34% among 220,000; Guanine nucleotide-binding protein G(o) subunit alpha (Homo sapiens), P09471; in the data active = response below about 60% or above about 140%; inactive = in between;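 note: Galphao activated as the GDP aluminium fluoride complex binding bead-coupled RGS8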
Target sequence (P09471 whole entry, looked up): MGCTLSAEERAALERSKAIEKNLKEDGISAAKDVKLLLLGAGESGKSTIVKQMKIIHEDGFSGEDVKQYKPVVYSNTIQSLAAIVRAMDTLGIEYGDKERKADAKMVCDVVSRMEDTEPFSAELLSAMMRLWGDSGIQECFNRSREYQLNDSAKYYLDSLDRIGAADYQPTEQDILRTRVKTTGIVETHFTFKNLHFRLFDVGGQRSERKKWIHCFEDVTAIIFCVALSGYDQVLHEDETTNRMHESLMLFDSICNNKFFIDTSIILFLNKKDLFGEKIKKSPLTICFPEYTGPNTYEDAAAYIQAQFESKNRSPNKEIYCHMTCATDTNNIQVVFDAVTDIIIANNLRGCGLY
RGS16-Gao HTS: modulators of RGS16 binding to Galphao, primary screen, biochemical, human proteins, multiplexed bead flow cytometry | bead-based flow cytometry RGS16-Galphao binding, fluorescence; actives lie on both sides | hit rate 0.38% among 220,000 | Regulator of G-protein signaling 16 (Homo sapiens) + Guanine nucleotide-binding protein … | binding response (% of control), % at 10 µM;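 note: Galphao activated by GDP with aluminum fluoride before binding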
Target sequence (O15492 whole entry, looked up): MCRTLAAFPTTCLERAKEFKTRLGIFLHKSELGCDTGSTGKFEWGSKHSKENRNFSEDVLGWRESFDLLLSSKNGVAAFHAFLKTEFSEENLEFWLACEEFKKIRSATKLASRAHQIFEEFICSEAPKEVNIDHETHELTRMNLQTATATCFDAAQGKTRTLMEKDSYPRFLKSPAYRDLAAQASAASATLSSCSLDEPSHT
Target sequence (P09471 whole entry, looked up): as the sequence (P09471 whole entry, looked up) above
RGS4-Gao reg: modulators of RGS4 binding to Galphao, primary screen, biochemical, multiplexed bead flow cytometry | binding response (% of control), % at 10 µM | Guanine nucleotide-binding protein G(o) subunit alpha (Homo sapiens), P09471 | actives lie on both sides | hit rate 0.33% among 220,000; in the data active = binding response below about 49% or above about 150%; inactive = in between;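 note: fluorescent Galphao activated with aluminum fluoride binding bead-coupled RGS4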
Calb biofilm kill: clotrimazole potentiators killing C. albicans biofilm, primary screen, 4-compound mixtures; C. albicans biofilm persisters + clotrimazole, fluorescence viability; primary screen in compound mixtures of four per well; inhibition, % at 7.6 µM; hit rate 0.02% among 120,000;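 active = inhibition above 30.3% in the primary screen of four-compound pools, then above 30% when the compound was retested; inconclusive = passed the primary limit but could not be retested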;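 note: compounds exposed to preformed 24 h biofilms for 48 h; 0% = untreated biofilm control and 100% = clotrimazole plus chlorhexidine kill blank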
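Incubation: 24 h biofilm formation, then 48 h compound exposure, 37 °C | Material: C. albicans biofilms | Buffer or medium: RPMI/MOPS medium, pH 7.0 | Measured by: 2-h Alamar Blue fluorescence, 535/590 nm excitation/emission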
RGS7-Gao reg: RGS7-Galphao binding modulators, primary screen, biochemical, multiplexed bead flow cytometry | AID 1439, 2008 | binding response (% of control), % at 10 µM | hit rate 0.35% among 220,000 | actives lie on both sides | Guanine nucleotide-binding protein G(o) subunit alpha (Homo sapiens), P09471; in the data active = binding response below about 49% or above about 150%; inconclusive = no clear call, values can overlap the other calls; inactive = in between;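 note: fluorescent Galphao held in activated GDP-AlF4 state binding bead-coupled RGS7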
RGS-Gao: modulators of RGS–Galpha-o binding, primary screen, biochemical, multiplexed beads, flow cytometry, RGS4/7/8/16/19; multiplexed bead flow cytometry; hit rate 99% among 1,600; RGS4–Galpha-o binding response, % at 10 µM; shares compounds with RGS16-Gao HTS;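 note: fluorescently labeled Galpha-o bound to GDP with aluminium fluoride binding biotinylated RGS beads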
Avidin counter: disruption of biotin probe capture by avidin, counter-screen for RGS protein interaction modulators, biochemical, flow cytometry, bead-based | shares compounds with RGS16-Gao HTS | streptavidin beads, fluorescein-biotin binding | inhibition, % at 10 µM | 1,700 tested, under 10 active;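 active = inhibition above 50%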;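 note: median green fluorescence of gated singlet beads compared with DMSO control wells; 0% = DMSO wells and 100% = complete loss of bead fluorescence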
RGS8-Gao confirm: RGS8-Galphao binding modulators, confirmation, biochemical, multiplexed bead flow cytometry, single concentration | binding response (% of control), % at 10 µM | hit rate 3% among 1,700 | shares compounds with RGS16-Gao HTS | bead-based flow cytometry RGS8-Galphao binding, fluorescence; actives lie on both sides; in the data active = binding response below about 72% or above about 130%; inactive = in between;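 note: Galphao activated as GDP AlF4 complex before binding bead RGS8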
RGS7-Gao single: RGS7-Galphao binding modulators, confirmation, biochemical, multiplexed bead flow cytometry, single concentration; hit rate 7.8% among 1,700; AID 1837, 2009; response (percent of control binding), % at 10 µM; bead-based flow cytometry RGS7-Galphao binding; actives lie on both sides; shares compounds with RGS16-Gao HTS; in the data active = response below about 75% or above about 130%; inactive = in between;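 note: fluorescent Galphao activated with GDP and aluminum fluoride binding bead-coupled RGS7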
RGS16-Gao single: modulators of RGS16-Galphao protein binding, confirmation, biochemical, single concentration, multiplexed bead flow cytometry. hit rate 4% among 1,700. response (% of control binding), % at 10 µM. bead-based flow cytometry; actives lie on both sides. shares compounds with RGS16-Gao HTS; in the data active = response below about 74% or above about 130%; inactive = in between;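 note: Galphao activated as the GDP aluminium fluoride complex binding bead-coupled RGS16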
RGS4-Gao confirm: modulators of RGS4-Galphao protein binding, confirmation, biochemical, single concentration, multiplexed bead flow cytometry | shares compounds with RGS16-Gao HTS | actives lie on both sides | binding response (% of control), % at 10 µM | hit rate 4% among 1,700 | AID 1840, 2009; in the data active = binding response below about 74% or above about 130%; inactive = in between
RGS19-Gao single: regulators of RGS19-Galphao binding, confirmation, biochemical, single point, multiplexed bead flow cytometry | shares compounds with RGS16-Gao HTS | bead-based flow cytometry RGS19-Galphao binding; actives lie on both sides | response (percent of control binding), % at 10 µM | hit rate 5% among 1,700; in the data active = response below about 50% or above about 160%; inactive = in between;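 note: 100% = no compound control and 0% = blank background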
An asterisk follows results filed as active; i = inactive; ? = inconclusive; · = no result given; [ ] = dose if it differs, or a comment. An excerpt weighted towards active compounds, which were near 0.74% of everything screened. Unless noted, the rule behind the calls is not given here.

SMILES	RGS8-Gao	RGS16-Gao HTS	RGS4-Gao reg	Calb biofilm kill	RGS7-Gao reg	Avidin counter	RGS8-Gao confirm	RGS7-Gao single	RGS16-Gao single	RGS4-Gao confirm	RGS19-Gao single	others
Cc1cc(C(=O)NNc2ccc(F)cc2)no1	101.6	104.4	104.0	15.4	?	·	·	·	·	·	·
Cc1ccc(SCc2nc3ncccn3c2Br)cc1	·	·	·	15.9	·	0.1	95.7	91.0	92.1	94.2	88.2
Cc1ccccc1SC1CCN(Cc2nc(C3CC3)no2)CC1	100.7	101.8	101.3	6.5	99.2	·	·	·	·	·	·
CCC(=O)c1ccc(OCC(=O)N2CCc3cc(OC)c(OC)cc3C2)cc1	9.6*	-36.2*	-32.8*	·	-11.6*	-2.5	102.5	96.3	97.3	100.2	127.6
Cc1ccc(NC(=O)Nc2ccc(F)cc2F)c(OC(F)F)c1	103.5	108.3	100.7	22.8	100.9	·	·	·	·	·	·
COc1ccccc1OCc1csc(NC(=O)c2ccco2)n1	3.4*	-41.5	-19.4*	·	-7.5*	1.1	105.4	104.0	109.5	102.1	115.6
COC(=O)C1=C(Nc2cc(Cl)cc(Cl)c2)CSC1	100.6	94.9	99.5	27.3	?	·	·	·	·	·	·
Cc1ncsc1CCOC(=O)C1C2CC3CC(C2)CC1C3 (stereo not drawn)	72.5	21.6*	91.9	12.0	93.7	1.8	99.9	95.2	94.2	93.3	104.7	RGS-Gao=91.9*
Cc1cc(C)n(-c2cc(N3CCN(C(=O)c4cccc(Br)c4)CC3)ccc2[N+](=O)[O-])n1	101.8	103.8	100.2	·	101.7	·	·	·	·	·	·
O=S1(=O)[C@H]2C[C@@H]3C=C[C@]2(CN1Cc1ccc(C(F)(F)F)cc1)O3	83.0	99.8	98.6	12.0	?	0.3	101.1	88.4	97.3	94.7	80.2
Cn1c(=O)c2c(nc(SCCN3CCOCC3)n2Cc2ccc(F)cc2)n(C)c1=O	157.9*[activator]	i	138.7	·	132.8	-0.3	103.1	105.5	105.6	101.2	111.9	RGS-Gao=138.7*
Cc1cc(NC(=O)Cn2nc(C)c([N+](=O)[O-])c2C)no1	101.5	101.3	102.1	17.5	?	·	·	·	·	·	·
COC(=O)c1cc(C(=O)Nc2ccc(C)cn2)cc([N+](=O)[O-])c1	·	·	·	·	·	0.9	101.5	74.6*	89.8	88.2	51.3
CCCc1nc2ccc(NC(=O)NCCC(=O)OCC)cc2c(=O)n1Cc1ccc(Cl)cc1	68.5	8.6*	88.5	-2.5	85.0	0.2	102.5	100.2	102.7	101.7	102.7	RGS-Gao=88.5*
COc1cc(-c2ccc(NC(=O)NC3CC3)c(OC)c2)ccc1NC(=O)NC1CC1	107.8	119.2	115.9	28.6	?	·	·	·	·	·	·
O=C(Nc1nnc(-c2cccs2)s1)c1cccc(F)c1	99.3	104.7	102.2	3.0	109.5	·	·	·	·	·	·
COC(=O)CCC(=O)NNC(=O)c1ccc(Cl)cc1Cl	83.6	31.6	103.5	·	175.5*[activator]	·	·	·	·	·	·	RGS-Gao=103.5*
Cc1ccc(-n2cccc2/C=C2/C(=N)N3C(=NC2=O)SN=C3S(C)(=O)=O)cc1Cl	69.9	59.8	72.5	12.6	45.1*	·	·	·	·	·	·	RGS-Gao=72.5*
CCc1nnc(NC(=O)c2cccc(S(=O)(=O)N3CCN(c4ccccc4)CC3)c2)s1	127.0	145.4	139.5	·	150.4*[activator]	-0.5	102.5	102.5	103.1	104.7	108.4	RGS-Gao=139.5*
O=C(/C=C/c1ccc(O)cc1)c1ccccc1	101.7	101.8	102.0	4.0	?	·	·	·	·	·	·
CC(C)(C)c1nnc2sc(SC/C(O)=C(\C#N)c3nc4ccccc4[nH]3)nn2c1=O	148.1*[activator]	177.8*[activator]	177.2*[activator]	·	161.3*[activator]	0.4	101.3	94.7	97.0	95.8	86.7
CC(=O)Nc1ccc(NC(=O)CSc2nnc(-c3ccco3)o2)cc1	100.9	104.1	100.5	10.9	103.6	·	·	·	·	·	·
Cc1ccc(-n2ncc3c(=O)[nH]c(SCC(=O)N4CCC(C)CC4)nc32)cc1C	122.9	184.6*[activator]	112.0	·	114.1	2.9	97.5	98.9	100.3	99.0	98.5	RGS-Gao=112.0*
O=C(CNS(=O)(=O)c1c(Cl)cccc1Cl)OCC(=O)N1CCN(c2ccccc2)CC1	103.6	111.5	100.9	17.8	99.4	·	·	·	·	·	·
N#CCCn1cc(C(=O)N2CCCCC2)c(-c2cccc([N+](=O)[O-])c2)n1	98.9	96.9	95.7	8.0	98.5	·	·	·	·	·	·
COCC(=O)Nc1ccc(OC)c(Cl)c1	52.2*	98.2	98.4	1.6	53.3	-0.9	100.8	98.2	100.2	100.7	97.3	RGS-Gao=98.4*
O=C(c1ccc(S(=O)(=O)NCc2ccco2)cc1)N1CCN(Cc2ccc3c(c2)OCO3)CC1	158.3*[activator]	336.4	122.0	12.6	120.1	-1.2	100.0	96.8	99.8	98.2	100.7	RGS-Gao=122.0*
CCSc1nnc(NC(=O)C(C)(C(F)(F)F)C(F)(F)F)s1	119.1	287.6*[activator]	112.4	·	109.0	-0.2	100.8	94.2	96.9	95.6	64.6	RGS-Gao=112.4*
CCOC(=O)C1=C(N)OC2=C(C(=O)CCC2)C1c1ccccc1OCC (stereo not drawn)	96.8	111.2	134.6	·	295.8*[activator]	-0.2	97.4	93.1	97.1	99.4	98.6	RGS-Gao=134.6*

Assay outcomes (PubChem BioAssay)
